# Source: PubChem BioAssay
# Sampled rows, rich in hits. Any-hit rate of the full collection: about 2.3%.
# TRPC4 inh: inhibitors of mouse TRPC4 channel, primary screen, Fluo4 calcium, HEK293 TRPC4beta/mu-opioid cells. B-score at 10 µM. DAMGO-evoked Fluo4 calcium flux; active compounds read low. hit rate 0.39% among 300,000. Short transient receptor potential channel 4 (Mus musculus), Q9QUQ5;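 active means B-score over 3 SD under the library average, no early fluorescence shift, positive overall ratio signal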
# Target sequence (Q9QUQ5 whole entry, looked up): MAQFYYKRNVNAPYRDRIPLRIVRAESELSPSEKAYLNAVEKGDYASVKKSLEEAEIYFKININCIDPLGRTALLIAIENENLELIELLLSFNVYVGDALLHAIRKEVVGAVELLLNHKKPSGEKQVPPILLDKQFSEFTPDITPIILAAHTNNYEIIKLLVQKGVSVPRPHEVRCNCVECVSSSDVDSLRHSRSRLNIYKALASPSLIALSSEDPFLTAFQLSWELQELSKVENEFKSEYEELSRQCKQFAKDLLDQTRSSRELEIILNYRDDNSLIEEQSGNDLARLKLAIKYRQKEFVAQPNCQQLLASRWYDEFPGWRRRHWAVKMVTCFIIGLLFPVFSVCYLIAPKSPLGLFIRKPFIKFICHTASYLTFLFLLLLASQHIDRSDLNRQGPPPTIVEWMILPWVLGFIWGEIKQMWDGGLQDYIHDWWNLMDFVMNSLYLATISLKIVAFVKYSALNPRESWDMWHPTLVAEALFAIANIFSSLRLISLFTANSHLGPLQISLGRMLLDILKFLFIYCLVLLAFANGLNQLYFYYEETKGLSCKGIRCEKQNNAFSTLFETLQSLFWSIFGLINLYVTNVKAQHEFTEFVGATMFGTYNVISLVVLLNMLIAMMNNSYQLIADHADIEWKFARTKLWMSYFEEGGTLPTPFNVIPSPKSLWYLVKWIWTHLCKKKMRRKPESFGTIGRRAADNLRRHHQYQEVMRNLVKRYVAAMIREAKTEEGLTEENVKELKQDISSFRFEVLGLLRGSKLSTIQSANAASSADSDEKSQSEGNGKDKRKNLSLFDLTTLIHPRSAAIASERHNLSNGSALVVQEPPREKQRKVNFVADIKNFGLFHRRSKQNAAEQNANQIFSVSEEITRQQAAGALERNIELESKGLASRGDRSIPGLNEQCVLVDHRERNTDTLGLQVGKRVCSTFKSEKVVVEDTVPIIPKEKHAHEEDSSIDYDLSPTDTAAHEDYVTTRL
#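 material = TRPC4beta/mu-opioid receptor HEK293 cell line | probe or stimulus = sequential submaximal and maximal DAMGO stimulation | compound dosing = one concentration per compound | measured by = Fluo4 Ca2+ flux fluorescence | evaluation = integrated fluorescence ratio relative to baseline, converted to per-well B score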
# TRPC4 PAM: positive allosteric modulators of TRPC4, primary screen, cell-based, mouse TRPC4beta, HEK293 mu-opioid, Fluo-4 calcium; DAMGO EC20, Fluo-4 Ca2+ flux; active compounds read high; B-score at 10 µM; hit rate 0.42% among 310,000; AID 2227, 2009;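 active means B-score of calcium response area above 5 SD of library B-scores, with initial fluorescence ratio within 5 SD of library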;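 further: B-score of integrated fluorescence ratio over time as area under calcium response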
# TRPC6 activator: mouse TRPC6 channel activators, primary screen, cell-based, HEK293, membrane potential dye; HEK293-TRPC6 membrane potential dye fluorescence; active compounds read high; B-score at 10 µM; hit rate 0.13% among 310,000; AID 2550, 2010;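 active means B-score of the integrated fluorescence ratio above library mean plus 3 SD, and starting fluorescence ratio within library mean plus 5 SD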;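 further: higher score means more depolarization so channel activation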
# TRPC6 inh: mouse TRPC6 channel inhibitors, primary screen, cell-based, HEK293, membrane potential dye; hit rate 1.1% among 310,000; Short transient receptor potential channel 6 (Mus musculus), Q61143; B-score at 10 µM; ACh-evoked depolarization; active compounds read low;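 active means B-score under library mean minus 3 SD, initial fluorescence not abnormally high, positive integrated signal ratio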;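 further: B-score derived from integrated fluorescence ratio over the kinetic read; more negative B-score means stronger inhibition of depolarization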
# TRPC4 agonist: activators of mouse TRPC4 channel, primary screen, Fluo4 calcium, HEK293 TRPC4beta/mu-opioid cells | B-score at 10 µM | AID 2237, 2010 | Fluo4 calcium fluorescence; active compounds read high | Short transient receptor potential channel 4 (Mus musculus), Q9QUQ5 | hit rate 0.49% among 310,000;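 active means B-score above 5 SD of library B-scores, and initial fluorescence ratio not above library mean plus 5 SD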;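 further: positive B-score marks a calcium rise read as TRPC4 activation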
#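 Incubation: 45 min room-temperature Fluo4 loading, 110 s read / System: HEK293 cells stably co-expressing mouse TRPC4beta and mu-opioid receptor / Signal: Fluo4 fluorescence, kinetic / Control set: buffer (low) and maximal DAMGO (high) / Measure: integrated baseline-normalised fluorescence ratio, converted to per-well B score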
# TRPC4 spec 2: mouse TRPC4 off-target activity of TRPC6 inhibitors, second screen. shares compounds with TRPC6 inh. HEK293 TRPC4/MOR, membrane potential dye fluorescence; channel activated by saturating DAMGO dose. inhibition, % at 10 µM. hit rate 42% among 920. AID 2776;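 active means compounds whose fluorescence signal differed from control wells by over 3 SD, either direction, in both duplicate plates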
# TRPC4 spec: mouse TRPC4 modulation by TRPC6 hits, confirmation, selectivity assay for TRPC6 inhibitor project, cell-based, HEK293 TRPC4/mu-opioid, membrane potential dye. membrane potential fluorescence. hit rate 61% among 920. AID 2777, 2010. activity change, negative = inhibition, % at 10 µM. shares compounds with TRPC6 inh;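 active means rise or fall in signal beyond 3 SD of buffer-only wells in both replicate plates, either sign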;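 further: integrated kinetic ratio of fluorescence range over baseline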
# HEK293 MPD ctr 2-1: nonspecific membrane potential effects, parental HEK293, confirmation, counter-screen for TRPC6 inhibitor project, cell-based, second counter screen; shares compounds with TRPC6 inh; parental HEK293 membrane potential dye fluorescence; maximal acetylcholine challenge after compound addition; signal change vs control, % at 10 µM; hit rate 31% among 920;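 active means membrane potential signal moving either way by over 3 SD of the maximum-effect control, in both duplicate plates, meaning non-specific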
# HEK293 MPD ctr-1: membrane potential modulation in parental HEK293, confirmation, counter-screen for TRPC6 inhibitor project, cell-based | shares compounds with TRPC6 inh | hit rate 60% among 920 | AID 2780, 2010 | parental HEK293 membrane potential dye fluorescence | membrane potential signal change, % at 10 µM;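 active means membrane potential signal shifting up or down by more than 3 SD of buffer-only wells, on both duplicate plates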
# HEK293 MPD ctr-2: parental HEK293 membrane potential modulation, confirmation, counter-screen for TRPC6 modulator project, cell-based | shares compounds with TRPC6 inh | membrane potential dye fluorescence | membrane potential signal change, % at 10 µM | hit rate 51% among 2,400 | AID 488924, 2010;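 active means membrane potential signal moves up or down beyond 5 SD from buffer-only wells, on both duplicate plates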
# HEK293 MPD ctr 2-2: second counter-screen for TRPC6 modulators: effect in parental HEK293 cells; inhibition, % at 10 µM; hit rate 14% among 2,400; shares compounds with TRPC6 inh; AID 488926; membrane potential dye fluorescence; after compound, maximal acetylcholine stimulation;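 active means membrane potential signal drops by more than 5 SD from the mean control signal, in both duplicate plates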;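 further: plate controls were acetylcholine ECmax control wells for no effect and buffer only wells for full effect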
# TRPC4/MOR mod: TRPC4 modulation by TRPC6 hit compounds, confirmation, selectivity assay for TRPC6 modulator project, cell-based, HEK293 TRPC4/mu-opioid, membrane potential dye, mouse; hit rate 69% among 2,400; percent change from control (negative = decrease, positive = increase), % at 10 µM; AID 488927, 2010; membrane potential fluorescence; shares compounds with TRPC6 inh;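 active means membrane potential signal moved up or down beyond 5 SD of buffer control wells, in both duplicate plates, actives on both sides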;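 further: plate controls were assay buffer wells for no effect and DAMGO maximal-effect wells for full effect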
# TRPC4/MOR inh 2: second check of whether TRPC6 modulators also affect mouse TRPC4. shares compounds with TRPC6 inh. HEK293 TRPC4/mu-opioid, membrane potential dye fluorescence; stimulated with maximal-effect DAMGO. inhibition, % at 10 µM. hit rate 55% among 2,400. AID 488928;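 active means drop in membrane potential signal beyond 5 SD of the control wells in both duplicate plates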;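 further: TRPC4 counter screen for TRPC6 hits run under conditions tuned for TRPC6 not TRPC4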
# TRPC6 inh conf: mouse TRPC6 channel inhibitors, confirmation, HEK293 cells, membrane potential dye, duplicate; inhibition, % at 10 µM; shares compounds with TRPC6 inh; AID 488960, 2010; hit rate 43% among 3,300; ACh-evoked depolarization;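 active means fluorescence ratio falls more than 5 SD below the full-stimulation control mean, in both duplicate runs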;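 further: integrated fluorescence ratio of peak minus minimum over baseline after agonist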
# TRPC6 act confirm: mouse TRPC6 channel activators, confirmation, HEK293 cells, membrane potential dye, duplicate; HEK293-TRPC6 membrane potential dye fluorescence, FDSS; hit rate 11% among 2,800; activation, % at 10 µM; shares compounds with TRPC6 inh; AID 488961, 2010;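 active means ratio signal rise beyond 5 SD above unstimulated control wells' mean, seen in both duplicate runs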;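 further: plate controls were buffer EC0 wells for no effect and acetylcholine ECmax response for full effect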
# * marks the source's active call; other numbers are inactive results; i = inactive; x = no result given.
SMILES,TRPC4 inh,TRPC4 PAM,TRPC6 activator,TRPC6 inh,TRPC4 agonist,HEK293 MPD ctr-2,HEK293 MPD ctr 2-2,TRPC4/MOR mod,TRPC4/MOR inh 2,TRPC6 inh conf,TRPC6 act confirm,others
Cc1ccc(NC(=O)COC(=O)C(NS(=O)(=O)c2ccc(Cl)cc2)C(C)O)cc1 (centres undefined),i,i,i,i,i,x,x,x,x,x,x,
CCc1cc(=O)oc2cc(C)cc(OCC(=O)NCCCn3ccnc3)c12,i,i,i,i,i,x,x,x,x,x,x,
Nc1cccc2nc3ccccc3cc12,i,i,i,-7.24*,i,x,x,x,x,82.8%*,i,TRPC4 spec 2=23.0%*;TRPC4 spec=-35.6%*;HEK293 MPD ctr 2-1=18.0%*;HEK293 MPD ctr-1=-413.0%*
O=C(NC1CCCC1)C(c1ccc(F)cc1)N(Cc1ccc(F)cc1)C(=O)CCl (centres undefined),i,i,i,i,i,x,x,x,x,x,x,
Fc1ccc(-n2nnc(-c3ncc[nH]3)n2)cc1,i,i,i,i,i,x,x,x,x,x,x,
COc1ccc2c(c1)S/C(=C\C(=O)c1ccncc1)N2C,i,i,i,-5.91*,i,100.5%*,i,-67.0%*,34.5%*,i,i,
COc1ccc(C(=O)c2ccccc2)c(OCC(=O)NC2CC2)c1,i,i,i,i,i,x,x,x,x,x,x,
CCN1CCc2c(C#N)c(NCc3ccccc3)nc(N(CC)CC)c2C1,i,i,i,-7.25*,i,x,x,x,x,i,i,TRPC4 spec 2=66.0%*;TRPC4 spec=-10.1%*;HEK293 MPD ctr 2-1=i;HEK293 MPD ctr-1=i
O=c1c2ccccc2nc(SCc2ccc([N+](=O)[O-])cc2)n1CCCO,-6*,i,i,-5.46*,i,i,i,i,83.5%*,i,i,
CCN1C(=O)/C(=C/C=C2\C=CN(CC)c3ccccc32)SC1=S,i,i,i,-6.12*,i,i,i,-27.0%*,80.0%*,i,i,
CCCN1CCCc2cc(CN(CCCN3CCOCC3)C(=O)Nc3ccc(OCC)cc3)ccc21,i,i,i,-5.34*,i,i,i,i,37.5%*,i,i,
COc1cc(C2C(C#N)=C(N)N(N(C)C)C3=C2C(=O)CCC3)ccc1O (centres undefined),i,i,i,i,i,x,x,x,x,x,x,
CCCCN1CCc2c([nH]c3ccccc23)C1=O,i,i,i,i,i,x,x,x,x,x,x,
Cc1nc(Nc2ccncc2)c2oc3ccccc3c2n1,i,i,i,-6.43*,i,106.5%*,113.0%*,11.0%*,i,55.5%*,i,
COc1ccc(CC(=O)Nc2ccc(S(=O)(=O)N3CCCCC3)cc2)cc1OC,i,i,i,i,i,x,x,x,x,x,x,
CN1C(=O)CS/C1=N\NC(=O)COc1cccc2cccnc12,i,i,i,-5.9*,i,-230.0%*,i,-42.5%*,i,i,i,
CCOc1cc(N2CCOCC2)c(OCC)cc1NC(=O)Cc1ccc(OC)c(OC)c1,i,i,i,i,i,x,x,x,x,x,x,
Cc1cc(-c2ccc(C)c(S(=O)(=O)NCC3CCN(Cc4ccccc4F)CC3)c2)on1,i,i,i,-5.03*,i,i,i,i,75.5%*,36.5%*,i,
COc1ccc2c(c1)c(C)cc[n+]2Cc1ccccc1,i,i,i,-5.24*,i,-260.5%*,i,-47.5%*,51.5%*,48.5%*,i,
Cc1cc(C)c(S(=O)(=O)N2CCCCC2CCNC(=O)C(=O)NCCN2CCOCC2)c(C)c1 (centres undefined),i,i,i,i,i,x,x,x,x,x,x,
CCOC(=O)c1cnc2c(Cl)c(Cl)ccc2c1NCCN1CCOCC1,i,i,i,i,i,x,x,x,x,x,x,
O=c1c2c3c(sc2n2cnnc2n1-c1ccccc1)N(Cc1ccccc1)CCC3,i,i,i,-6.98*,i,x,x,x,x,i,i,TRPC4 spec 2=i;TRPC4 spec=-19.9%*;HEK293 MPD ctr 2-1=i;HEK293 MPD ctr-1=-271.0%*
CCC(OCC(O)CN1CCN(CCN2C(=O)c3cccc4cccc(c34)C2=O)CC1)c1ccccc1 (centres undefined),i,i,i,-6.12*,i,-90.0%*,i,-29.0%*,77.0%*,59.5%*,i,
